{"source": "ChEMBL document CHEMBL4402597", "about": "“Truncated (N)-Methanocarba Nucleosides as Partial Agonists at Mouse and Human A3 Adenosine Receptors: Affinity Enhancement by N6-(2-Phenylethyl) Substitution” (J Med Chem, 2020)", "key": {"[1]": {"target": "T1, Adenosine receptor A1 (Homo sapiens) (UniProt P30542)", "T1 sequence (whole entry)": "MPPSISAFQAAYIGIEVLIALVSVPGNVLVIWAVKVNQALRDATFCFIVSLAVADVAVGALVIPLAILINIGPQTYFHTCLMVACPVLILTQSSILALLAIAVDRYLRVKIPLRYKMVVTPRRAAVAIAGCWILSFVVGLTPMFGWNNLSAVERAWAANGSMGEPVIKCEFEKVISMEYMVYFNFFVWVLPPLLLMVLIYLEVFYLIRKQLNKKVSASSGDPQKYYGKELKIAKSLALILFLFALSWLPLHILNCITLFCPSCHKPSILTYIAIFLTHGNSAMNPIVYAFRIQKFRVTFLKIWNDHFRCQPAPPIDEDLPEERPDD", "assay": "Displacement of [3H]R-PIA from recombinant human A1AR expressed in HEK293 cell membranes at 10 uM measured after 60 mins by liquid scintillation counting method relative to control"}, "Adenosine receptor A1": {"target": "T2, Adenosine receptor A1 (Mus musculus, UniProt Q60612)", "T2 sequence (Q60612 whole entry)": "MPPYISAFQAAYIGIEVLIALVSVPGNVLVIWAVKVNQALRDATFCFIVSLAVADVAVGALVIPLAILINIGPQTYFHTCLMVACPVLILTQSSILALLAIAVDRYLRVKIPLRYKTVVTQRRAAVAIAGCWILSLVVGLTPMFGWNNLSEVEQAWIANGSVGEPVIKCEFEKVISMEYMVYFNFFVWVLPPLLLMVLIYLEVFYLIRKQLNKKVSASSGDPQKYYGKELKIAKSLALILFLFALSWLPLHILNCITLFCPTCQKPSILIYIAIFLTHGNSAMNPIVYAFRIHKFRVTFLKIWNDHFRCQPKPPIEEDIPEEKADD", "assay": "Displacement of [3H]R-PIA from recombinant mouse A1AR expressed in HEK293 cell membranes measured after 60 mins by liquid scintillation counting method"}, "Adenosine receptor A2a": {"target": "Adenosine receptor A2a (Homo sapiens, UniProt P29274)", "sequence (P29274 whole entry)": "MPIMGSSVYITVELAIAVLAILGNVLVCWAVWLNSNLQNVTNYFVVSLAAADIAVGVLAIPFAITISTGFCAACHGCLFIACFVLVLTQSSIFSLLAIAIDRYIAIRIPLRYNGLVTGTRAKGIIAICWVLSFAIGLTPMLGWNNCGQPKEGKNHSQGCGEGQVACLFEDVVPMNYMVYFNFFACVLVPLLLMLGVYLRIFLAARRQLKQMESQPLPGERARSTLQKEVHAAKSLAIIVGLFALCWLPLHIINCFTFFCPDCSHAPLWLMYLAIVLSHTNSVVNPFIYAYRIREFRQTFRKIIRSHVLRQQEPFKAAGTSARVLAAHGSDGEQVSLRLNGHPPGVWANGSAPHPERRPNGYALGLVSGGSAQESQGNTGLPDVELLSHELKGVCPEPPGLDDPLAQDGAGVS", "assay": "Displacement of [3H]CGS21680 from recombinant human A2AAR expressed in HEK293 cell membranes at 10 uM measured after 60 mins by liquid scintillation counting method relative to control"}, "[2]": {"target": "T3, Adenosine receptor A3 (Mus musculus) (UniProt Q61618)", "T3 sequence (whole entry)": "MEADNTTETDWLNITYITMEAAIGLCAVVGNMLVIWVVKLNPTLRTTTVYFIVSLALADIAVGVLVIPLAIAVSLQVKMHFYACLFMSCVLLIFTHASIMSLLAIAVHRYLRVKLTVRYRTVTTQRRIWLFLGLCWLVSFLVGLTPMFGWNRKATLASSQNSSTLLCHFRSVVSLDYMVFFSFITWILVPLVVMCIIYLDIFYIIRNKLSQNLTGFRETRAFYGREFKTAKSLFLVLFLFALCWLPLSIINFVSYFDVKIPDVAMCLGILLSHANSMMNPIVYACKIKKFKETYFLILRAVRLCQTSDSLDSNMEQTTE", "assay": "Partial agonist activity at recombinant mouse A3AR expressed in HEK293 cell membranes assessed as stimulation of [35S]GTPgammaS binding measured after 2 hrs in presence of A2BAR blocker PSB-603 by liquid scintillation counting analysis relative to adenosine-5'-Nethyluronamide", "format": "functional"}, "[3]": {"target": "T4, Adenosine receptor A3 (Homo sapiens) (UniProt P0DMS8)", "T4 sequence (whole entry)": "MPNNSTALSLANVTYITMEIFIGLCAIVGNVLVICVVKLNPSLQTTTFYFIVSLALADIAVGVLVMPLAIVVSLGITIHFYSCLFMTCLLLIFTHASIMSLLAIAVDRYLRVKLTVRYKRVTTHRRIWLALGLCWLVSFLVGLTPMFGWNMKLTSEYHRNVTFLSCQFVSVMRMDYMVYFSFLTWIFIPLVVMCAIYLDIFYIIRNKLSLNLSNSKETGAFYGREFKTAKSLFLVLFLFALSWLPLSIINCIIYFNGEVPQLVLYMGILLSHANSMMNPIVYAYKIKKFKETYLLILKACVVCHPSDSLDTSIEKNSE", "assay": "Partial agonist activity at recombinant human A3AR expressed in HEK293 cells assessed as inhibition of forskolin-stimulated cAMP accumulation by measuring residual cAMP level measured after 30 mins in presence of A2BAR blocker PSB-603 by Glo-sensor assay relative to control", "format": "functional, cell-based"}, "[4]": {"target": "T4, Adenosine receptor A3 (Homo sapiens)", "assay": "Partial agonist activity at recombinant human A3AR expressed in HEK293 cells assessed as inhibition of forskolin-stimulated cAMP accumulation at 10 uM measured after 30 mins in presence of A2BAR blocker PSB-603 by Glo-sensor assay relative to Cl-IB-MECA", "format": "functional, cell-based"}, "[5]": {"target": "Sigma non-opioid intracellular receptor 1 (Homo sapiens, UniProt Q99720)", "sequence (Q99720 whole entry)": "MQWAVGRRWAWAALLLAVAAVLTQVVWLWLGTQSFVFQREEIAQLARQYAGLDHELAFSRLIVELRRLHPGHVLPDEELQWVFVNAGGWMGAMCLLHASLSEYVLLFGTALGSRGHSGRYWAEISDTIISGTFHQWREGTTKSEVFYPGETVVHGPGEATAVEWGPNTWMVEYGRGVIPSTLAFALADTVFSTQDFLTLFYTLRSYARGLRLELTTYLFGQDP", "assay": "Displacement of [3H]-Pentazocine from sigma 1 receptor (unknown origin) measured after 90 mins by microbeta counting analysis"}, "[6]": {"target": "Sigma intracellular receptor 2 (Homo sapiens, UniProt Q5BJF2)", "sequence (Q5BJF2 whole entry)": "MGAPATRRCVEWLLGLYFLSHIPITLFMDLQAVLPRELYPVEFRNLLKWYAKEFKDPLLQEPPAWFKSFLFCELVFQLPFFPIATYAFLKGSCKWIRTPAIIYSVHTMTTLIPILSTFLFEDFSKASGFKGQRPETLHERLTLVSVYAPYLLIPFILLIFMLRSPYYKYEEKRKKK", "assay": "Displacement of [3H]-DTG from sigma 2 receptor (unknown origin) measured after 90 mins by microbeta counting analysis"}, "Translocator protein": {"target": "Translocator protein (Homo sapiens, UniProt P30536)", "sequence (P30536 whole entry)": "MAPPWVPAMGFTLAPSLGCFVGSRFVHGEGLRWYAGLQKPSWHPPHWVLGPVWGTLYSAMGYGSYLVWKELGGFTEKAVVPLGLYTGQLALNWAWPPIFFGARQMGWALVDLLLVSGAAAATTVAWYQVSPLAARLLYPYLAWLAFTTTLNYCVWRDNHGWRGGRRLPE", "assay": "Inhibition of TSPO (unknown origin)"}, "Cytochrome P450 1A2": {"target": "T5, Cytochrome P450 1A2 (Homo sapiens, UniProt P05177)", "T5 sequence (P05177 whole entry)": "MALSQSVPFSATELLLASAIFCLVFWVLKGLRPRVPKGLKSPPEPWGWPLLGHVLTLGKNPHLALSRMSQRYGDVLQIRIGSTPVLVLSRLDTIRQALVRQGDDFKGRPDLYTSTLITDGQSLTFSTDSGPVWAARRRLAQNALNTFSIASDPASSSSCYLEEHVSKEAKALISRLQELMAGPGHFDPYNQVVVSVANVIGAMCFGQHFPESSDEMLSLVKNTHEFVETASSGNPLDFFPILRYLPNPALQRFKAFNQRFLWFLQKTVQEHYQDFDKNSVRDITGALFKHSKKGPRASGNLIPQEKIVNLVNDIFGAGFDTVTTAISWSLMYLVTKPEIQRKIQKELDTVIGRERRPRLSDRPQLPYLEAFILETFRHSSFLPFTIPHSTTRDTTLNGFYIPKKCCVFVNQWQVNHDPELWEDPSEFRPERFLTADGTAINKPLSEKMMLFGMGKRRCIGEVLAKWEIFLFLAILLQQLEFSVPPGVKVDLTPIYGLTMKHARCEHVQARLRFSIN", "assay": "Inhibition of CYP1A2 (unknown origin)"}, "Cytochrome P450 2C9": {"target": "Cytochrome P450 2C9 (Homo sapiens, UniProt P11712)", "sequence (P11712 whole entry)": "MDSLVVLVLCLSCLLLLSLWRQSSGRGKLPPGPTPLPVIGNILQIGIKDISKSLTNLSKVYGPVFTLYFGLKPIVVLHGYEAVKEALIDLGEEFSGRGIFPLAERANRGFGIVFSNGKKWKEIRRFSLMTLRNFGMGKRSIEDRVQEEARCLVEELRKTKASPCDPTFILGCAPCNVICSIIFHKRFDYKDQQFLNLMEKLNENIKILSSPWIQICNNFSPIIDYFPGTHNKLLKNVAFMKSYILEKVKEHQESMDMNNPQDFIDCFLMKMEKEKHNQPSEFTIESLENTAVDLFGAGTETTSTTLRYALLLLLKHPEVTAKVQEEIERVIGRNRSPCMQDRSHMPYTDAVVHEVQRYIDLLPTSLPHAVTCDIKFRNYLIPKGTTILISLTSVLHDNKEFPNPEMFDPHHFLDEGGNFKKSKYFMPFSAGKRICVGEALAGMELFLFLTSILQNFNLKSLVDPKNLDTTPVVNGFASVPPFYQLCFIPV", "assay": "Inhibition of CYP2C9 (unknown origin) using tolbutamide as substrate"}, "Cytochrome P450 2C19": {"target": "Cytochrome P450 2C19 (Homo sapiens, UniProt P33261)", "sequence (P33261 whole entry)": "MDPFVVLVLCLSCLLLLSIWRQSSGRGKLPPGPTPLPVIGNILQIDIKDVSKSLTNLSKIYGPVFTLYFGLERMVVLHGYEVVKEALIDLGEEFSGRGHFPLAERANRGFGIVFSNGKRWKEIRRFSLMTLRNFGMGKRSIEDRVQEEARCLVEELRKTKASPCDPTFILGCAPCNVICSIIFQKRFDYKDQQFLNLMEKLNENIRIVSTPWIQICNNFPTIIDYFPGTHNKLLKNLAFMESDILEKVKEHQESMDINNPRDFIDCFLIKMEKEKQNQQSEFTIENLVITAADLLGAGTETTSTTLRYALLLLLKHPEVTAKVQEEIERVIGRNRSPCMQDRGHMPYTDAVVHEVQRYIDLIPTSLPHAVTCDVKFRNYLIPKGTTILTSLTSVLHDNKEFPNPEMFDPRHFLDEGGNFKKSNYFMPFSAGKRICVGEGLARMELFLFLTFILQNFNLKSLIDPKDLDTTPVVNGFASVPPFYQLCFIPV", "assay": "Inhibition of CYP2C19 (unknown origin)"}, "Cytochrome P450 2D6": {"target": "Cytochrome P450 2D6 (Homo sapiens, UniProt P10635)", "sequence (P10635 whole entry)": "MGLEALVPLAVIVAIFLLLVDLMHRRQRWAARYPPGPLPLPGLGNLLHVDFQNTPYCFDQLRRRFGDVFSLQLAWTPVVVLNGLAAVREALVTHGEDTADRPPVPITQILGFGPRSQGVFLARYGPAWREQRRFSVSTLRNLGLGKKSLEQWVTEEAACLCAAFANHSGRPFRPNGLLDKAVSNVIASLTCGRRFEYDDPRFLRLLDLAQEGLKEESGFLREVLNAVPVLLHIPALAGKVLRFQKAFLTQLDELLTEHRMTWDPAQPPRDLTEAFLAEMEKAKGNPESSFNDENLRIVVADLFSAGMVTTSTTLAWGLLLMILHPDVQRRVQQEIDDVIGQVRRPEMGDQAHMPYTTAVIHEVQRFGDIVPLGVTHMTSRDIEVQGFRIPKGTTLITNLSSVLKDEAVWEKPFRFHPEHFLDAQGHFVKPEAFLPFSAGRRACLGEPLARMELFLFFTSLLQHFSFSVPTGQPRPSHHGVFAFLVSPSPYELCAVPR", "assay": "Inhibition of CYP2D6 (unknown origin) using dextromethorphan as substrate"}, "Cytochrome P450 3A4": {"target": "Cytochrome P450 3A4 (Homo sapiens, UniProt P08684)", "sequence (P08684 whole entry)": "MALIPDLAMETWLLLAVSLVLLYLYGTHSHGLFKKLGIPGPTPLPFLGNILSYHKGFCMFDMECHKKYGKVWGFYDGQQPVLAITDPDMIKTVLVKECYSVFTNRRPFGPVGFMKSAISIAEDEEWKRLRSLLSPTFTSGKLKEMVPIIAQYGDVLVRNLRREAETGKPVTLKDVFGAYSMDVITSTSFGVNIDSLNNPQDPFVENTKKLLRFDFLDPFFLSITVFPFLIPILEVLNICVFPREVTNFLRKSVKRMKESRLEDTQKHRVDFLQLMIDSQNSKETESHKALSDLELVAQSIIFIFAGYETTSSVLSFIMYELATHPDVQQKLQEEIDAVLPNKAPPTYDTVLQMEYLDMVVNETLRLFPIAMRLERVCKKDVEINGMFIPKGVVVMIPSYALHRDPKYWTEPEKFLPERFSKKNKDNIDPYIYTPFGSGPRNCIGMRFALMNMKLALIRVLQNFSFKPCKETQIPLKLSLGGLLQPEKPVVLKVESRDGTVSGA", "assay": "Inhibition of CYP3A4 (unknown origin) using midazolam as substrate"}, "[7]": {"assay": "Half life in Wistar rat at 3 mg/kg, po", "format": "ADME, organism-based", "conditions": "in vivo"}, "[8]": {"assay": "Half life in Wistar rat at 10 mg/kg, po", "format": "ADME, organism-based", "conditions": "in vivo"}, "Mus musculus [9]": {"test_system": "Mus musculus", "assay": "In vivo agonist activity at A3AR in C57BL/6J mouse assessed as reduction in core body temperature at 10 mg/kg, ip measured up to 2 hrs by telemetric method", "format": "functional, organism-based", "procedure,_shortened": "(§1)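 Male C57BL/6J wild-type mice, plus A3AR-knockout (ADORA3−/−) mice at 10 mg/kg, given test agent or vehicle i.p. Core body temperature (Tb) was followed over time. N=4 to 12 per group. Groups were compared by two-tailed t-test, paired or unpaired as appropriate.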"}, "Mus musculus [10]": {"test_system": "Mus musculus", "assay": "Induction of hypothermia in A3AR knock out C57BL/6J mouse at 10 mg/kg, ip measured up to 2 hrs by telemetric method", "format": "functional, organism-based", "procedure,_shortened": "as §1"}, "Mus musculus [11]": {"test_system": "Mus musculus", "assay": "In vivo agonist activity at A3AR in C57BL/6J mouse assessed as reduction in core body temperature at 3 mg/kg, ip measured up to 2 hrs by telemetric method", "format": "functional, organism-based", "procedure,_shortened": "as §1"}, "Mus musculus [12]": {"test_system": "Mus musculus", "assay": "In vivo antagonist activity at A3AR in C57BL/6J mouse assessed as inhibition of MRS5698-induced hypothermia at 3 to 10 mg/kg, ip pretreated for 15 mins followed by MRS5698 addition and measured up to 2 hrs by telemetric method", "format": "functional, organism-based"}, "in vivo [13]": {"assay": "in vivo", "conditions": "Wistar, rat, po, 3 mg/kg"}, "in vivo [14]": {"assay": "in vivo", "conditions": "Wistar, rat, po, 10 mg/kg"}}, "note": "Active and inactive are the calls of the source. The rule behind the calls is not given here."}
{"molecule": "COc1cc(CCNc2nc(C#Cc3ccccc3)nc3c2ncn3[C@H]2[C@H](O)[C@H](O)[C@@H]3C[C@@H]32)ccc1O", "values": [{"measurement": "inhibition", "setting": "[1]", "result": 33, "unit": "%"}, {"measurement": "Ki", "setting": "Adenosine receptor A1", "result": 590, "unit": "nM"}, {"measurement": "inhibition", "setting": "Adenosine receptor A2a", "result": 39, "unit": "%"}, {"measurement": "Emax", "setting": "[2]", "result": 16, "unit": "%"}, {"measurement": "Emax", "setting": "[3]", "result": 75.5, "unit": "%"}, {"measurement": "Emax", "setting": "[4]", "result": 31, "unit": "%"}, {"measurement": "Ki", "setting": "[5]", "result": 3.57, "unit": "µM"}, {"measurement": "Ki", "setting": "[6]", "result": 1980, "unit": "nM"}, {"measurement": "Ki", "setting": "Translocator protein", "result": 2220, "unit": "nM"}, {"measurement": "IC50", "setting": "Cytochrome P450 1A2", "result": 2890, "unit": "nM"}, {"measurement": "IC50", "setting": "Cytochrome P450 2C9", "result": 14.4, "unit": "µM"}, {"measurement": "IC50", "setting": "Cytochrome P450 2C19", "result": "> 30", "unit": "µM"}, {"measurement": "IC50", "setting": "Cytochrome P450 2D6", "result": "> 30", "unit": "µM"}, {"measurement": "IC50", "setting": "Cytochrome P450 3A4", "result": 2230, "unit": "nM"}, {"measurement": "half-life", "setting": "[7]", "result": 27.4, "unit": "min"}, {"measurement": "half-life", "setting": "[8]", "result": 29.4, "unit": "min"}, {"measurement": "Activity", "setting": "Mus musculus [9]", "result": "Active"}, {"measurement": "Activity", "setting": "Mus musculus [10]", "result": "inactive"}, {"measurement": "Activity", "setting": "Mus musculus [11]", "result": "Active"}, {"measurement": "inhibition", "setting": "Mus musculus [12]", "result": "inactive"}, {"measurement": "bioavailability", "setting": "in vivo [13]", "result": 1.5, "unit": "%"}, {"measurement": "bioavailability", "setting": "in vivo [14]", "result": 3.5, "unit": "%"}]}
